CAL PDZ FP-1 – blocks peptide binding to the human CAL PDZ domain | Q9HD26 | purified CAL PDZ, TMR-peptide fluorescence polarization, 1 h | inhibition, % at 24.9 µM | actives 0.92% (n = 300,000);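 active = mean inhibition of at least 30% with at least half of replicates also reaching 30%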
ARNT TACC3 PPI – disruptors of human ARNT/TACC3 interaction | Q9Y6A5 | AlphaScreen His-ARNT PAS-B/GST-TACC3 binding, luminescence; TACC3 fragment carries E629A point mutation | inhibition, % at 9.99 µM | actives 0.66% (n = 390,000);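 active = mean inhibition of replicates at least 50% and at least half of replicates each reaching 50%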
CAL PDZ FP-2 – inhibitors of human CAL PDZ peptide binding | Q9HD26 | purified CAL PDZ, TMR-peptide fluorescence polarization, 1 h | inhibition, % at 20 µM | actives 0.02% (n = 330,000);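 active = highest replicate inhibition of at least 40%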
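Read-out basis: mP drop reported as inhibition | Assay system: Tagged CAL PDZ protein CerCALP, purified | Benchmarks: Unlabelled peptide for full inhibition, DMSO wells as neutral | Schedule: 1 h incubation at room temperature before polarization reading | Buffer or medium: Sodium phosphate/NaCl buffer pH 7.4 with TCEP, IgG, Thesit | Doses: Single point, 20 µM | Measured by: Fluorescence polarization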
Hits are given with their value; n = inactive; x = no result given; + = active, no number. An excerpt weighted towards active compounds, which were near 1.2% of everything screened.

SMILES | CAL PDZ FP-1 | ARNT TACC3 PPI | CAL PDZ FP-2
CCc1ccc(-c2nc(CS(=O)CC(=O)NCc3ccccc3)c(C)o2)cc1 (stereo not given) | 71 | n | n
COc1ccc(CCNS(=O)(=O)CCNC(=O)c2ccc(OC)cc2)cc1 | n | n | n
COc1ccc(NC(=O)N(C)C[C@H]2Oc3ccc(NC(=O)Nc4c(C)noc4C)cc3CC(=O)N([C@@H](C)CO)C[C@H]2C)cc1 | x | n | x
COc1ccc2c(CC(=O)OCC(=O)Nc3cccc(S(N)(=O)=O)c3)coc2c1 | 50 | n | n
CC(=O)N1[C@@H]2c3ccc(-c4ccc(F)cc4)c(=O)n3C[C@@H]2[C@@H](CO)[C@@H]1C(=O)NC1CCC1 | x | n | x
COCC(C)n1c(C)cc(C(=O)COC(=O)c2nn(C)c(=O)c3ccccc23)c1C (stereo not given) | n | x | n
CO[C@@H]1CN(C)C(=O)c2ccc(NC(=O)C3CCCC3)cc2OC[C@H](C)N(C(C)=O)C[C@H]1C | x | n | x
NS(=O)(=O)c1ccc2nc(NC(=O)c3ccc4c(c3)OCCO4)sc2c1 | 63 | n | n
CN(C)c1nc(Nc2ccc(F)cc2)nc(Oc2ccc(F)cc2)n1 | n | n | n
Oc1ccccc1C=NNC(=S)Nc1ccc(F)cc1 | n | + | n
CNS(=O)(=O)c1cccc(C(=O)OCC(=O)c2ccc3c(c2)OCCO3)c1 | 45 | n | n
O=C(CNc1ccc2ccccc2c1)N/N=C/c1ccc(C(=O)O)cc1 | n | x | n
COc1cccc(S(=O)(=O)Nc2ccc3c(c2)C(=O)N(C)C[C@H](OC)[C@@H](C)CN[C@H](C)CO3)c1 | x | n | x
CCCN(C)C[C@H]1Oc2cc(-c3ccncc3)ccc2S(=O)(=O)N([C@H](C)CO)C[C@H]1C | x | n | x
O=C(N[C@@H]1C=C[C@@H](CC(=O)N2CCC(Cc3ccccc3)CC2)O[C@@H]1CO)c1cnccn1 | x | n | x
Cc1cc(C)c(S(=O)(=O)Nc2ccc(OCC(=O)O)cc2)c(C)c1 | 43 | x | n
c1ccc(-c2ccccn2)nc1 | n | n | n
Cc1noc(C)c1S(=O)(=O)N(C)C[C@@H]1OCCCC[C@H](C)Oc2ccc(NC(=O)CCCN(C)C)cc2C(=O)N([C@H](C)CO)C[C@@H]1C | x | n | x
CCOC(=O)c1ccccc1NC(=O)CSc1ccc(-c2ccccn2)nn1 | 50.7 | 64.4 | n
O=C(CSc1nnc([C@@H]2CCCN2)o1)c1ccc(Cl)cc1 | n | n | n
O=C(Cc1ccc(S(=O)(=O)N2CCCCC2)s1)Nc1ccc(F)cc1F | n | n | n
COc1ccc([Si](C)(C)[C@@H]2[C@@H](CCn3cc([C@H](O)c4ccccc4)nn3)O[C@]3(C(=O)N(C)c4ccccc43)[C@H]2C)cc1 | x | n | x
CC[C@@H]1CCCCc2ccccc2[C@H](C(=O)C[C@H](O)CC(C)=O)OC1=O | 54 | n | n
CCOc1ccccc1NC(=O)C1CCCN1S(=O)(=O)c1ccccc1C(F)(F)F (stereo not given) | 42 | n | n
COC(=O)c1ccccc1NC(=O)Cn1cnc2c(cnn2-c2ccccc2)c1=O | x | n | n
SMILES | CAL PDZ FP-1 | ARNT TACC3 PPI | CAL PDZ FP-2
C[C@@H]1CN([C@H](C)CO)C(=O)c2cc(NS(=O)(=O)c3ccc(Cl)cc3)ccc2O[C@H]1CN(C)CC1CC1 | x | n | x
C[C@@H]1CN([C@@H](C)CO)S(=O)(=O)c2ccc(-c3cncnc3)cc2O[C@@H]1CN(C)C(=O)Cc1ccccc1 | x | n | x
CSc1cccc(NC(=O)CNC(=O)c2ccc3c(c2)OCO3)c1 | 61.1 | n | n
C[C@@H]1CN([C@H](C)CO)C(=O)c2cc(-c3cccnc3)cnc2O[C@@H]1CN(C)C | x | n | x
CC(C)(C)CC(=O)NCCCN1CCOCC1 | 36.9 | n | n
C[C@H]1CN([C@@H](C)CO)C(=O)c2cccc(NC(=O)c3cnccn3)c2O[C@@H]1CN(C)Cc1ccc2c(c1)OCO2 | x | n | x
N/C(COc1ccc(Cl)cc1)=N\NS(=O)(=O)c1ccccc1 | n | n | n
Cc1ccc(S(=O)(=O)N(C)C[C@H]2Oc3ccc(NC(=O)Nc4ccc(F)cc4)cc3C(=O)N([C@H](C)CO)C[C@@H]2C)cc1 | x | n | x
COc1ccccc1-c1cnc2c(c1)C(=O)N([C@@H](C)CO)C[C@H](C)[C@H](CN(C)Cc1cccc(F)c1)O2 | x | n | x
COCCNc1oc(/C=C/c2ccccc2)nc1C#N | n | n | n
CCOC(=O)N1CCN(C(=O)CSc2ccc3nnc(-c4ccncc4)n3n2)CC1 | n | n | n
O=S(=O)(/N=C(/c1ccccc1)N1CCOCC1)c1ccc(Br)cc1 | 37 | n | n
CC(C)NC(=O)N(C)C[C@@H]1Oc2cc(-c3cccnc3)ccc2S(=O)(=O)N([C@H](C)CO)C[C@@H]1C | x | n | x
NC(N)=N/N=C/c1cc([N+](=O)[O-])ccc1O | n | n | n
